From PubChem
HIV Env fusion: HIV envelope-mediated fusion inhibition; 360,000 compounds, 1.1% hits; inhibition, % at 12.3 µM; HeLa-JRFL Env/CEM21 cell fusion, luciferase;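 active = mean replicate inhibition score of at least 50 and every replicate individually at or above 50; inconclusive = only one of the two criteria met; inactive = mean below 50 and not all replicates reaching 50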
PAX8 reporter: PAX8 transcriptional activity inhibition | inhibition, % at 12.6 µM | AID 652154 | 360,000 compounds, 1.2% hits | RMG-I TPO-luciferase reporter, SteadyGlo, 24 h;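 active = mean replicate inhibition at least 60% with every replicate also reaching 60%; inconclusive = only one of the two criteria is met; inactive = mean below 60% and not all replicates reaching 60%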;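 note: luciferase light reporting Pax8 driven TPO promoter activity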
Glyco luc inh: blocks N-linked glycosylation in D54 reporter cells | D54 ERlucT glycosylation luciferase reporter, 24 h; percent of 100 nM tunicamycin response | reporter increase, % at 12.5 µM | 360,000 compounds, 0.23% hits;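 active = mean luciferase reporter signal, scaled so untreated is 0 and the glycosylation-blocking control 100, at or above a set limit in every replicate; inconclusive = mean reaches the limit but not every replicate does; inactive = mean below the limit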;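 note: luciferase carries N-glycosylation sites so blocking glycosylation raises the light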
MLL AF4-AF9 inh: MLL-AF4/AF9 protein interaction inhibition | inhibition, % at 10 µM | AlphaScreen, biotin-AF4 peptide binding to FLAG-AF9 | P42568 | 350,000 compounds, 0.47% hits | AID 651704;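 active = every replicate reaching a set inhibition limit, whatever the replicate mean, cut at about 25% in these data; inconclusive = mean inhibition reaches that limit but some replicates miss it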
Target sequence (P42568 whole entry, looked up): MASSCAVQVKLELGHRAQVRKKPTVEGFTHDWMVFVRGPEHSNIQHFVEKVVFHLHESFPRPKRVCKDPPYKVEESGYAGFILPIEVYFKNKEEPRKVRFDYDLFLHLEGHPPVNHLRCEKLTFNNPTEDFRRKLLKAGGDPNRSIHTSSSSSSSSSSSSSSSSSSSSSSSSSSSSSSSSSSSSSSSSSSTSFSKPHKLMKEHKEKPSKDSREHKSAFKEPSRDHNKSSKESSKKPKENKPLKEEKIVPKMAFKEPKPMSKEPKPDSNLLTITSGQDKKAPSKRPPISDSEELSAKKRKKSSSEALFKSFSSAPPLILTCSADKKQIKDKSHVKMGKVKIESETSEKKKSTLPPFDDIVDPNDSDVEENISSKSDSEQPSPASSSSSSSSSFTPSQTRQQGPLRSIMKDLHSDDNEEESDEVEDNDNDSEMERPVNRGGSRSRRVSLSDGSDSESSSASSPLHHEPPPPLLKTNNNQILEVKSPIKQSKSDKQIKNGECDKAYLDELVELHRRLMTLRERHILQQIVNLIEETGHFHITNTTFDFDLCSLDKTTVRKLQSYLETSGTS
EWS-Fli block: blocks EWS/Fli oncoprotein-driven transcription | inhibition, % at 12.6 µM | A673 NR0B1-luciferase reporter, viability-normalised | 350,000 compounds, 0.67% hits;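 active = mean inhibition of at least 50% after viability correction, with every replicate also passing that limit; inconclusive = mean reaches 50% but only one of two replicates passes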;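 note: firefly luciferase signal divided by Alamar Blue viability fluorescence both relative to DMSO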
FN deposition inh: fibronectin deposition inhibition. inhibition, % at 12.6 µM. AH1F fibroblasts, Alexa488-fibronectin deposition fluorescence, overnight. AID 743247. 350,000 compounds, 0.086% hits;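 active = mean inhibition across replicates of 30% or more, regardless of how many single replicates reach that level; inconclusive = mean under 30% yet at least half of replicates reach 30%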
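material = AH1F fibroblast monolayer depositing Alexa488-labelled fibronectin into matrix | amount = 10000 AH1F cells/well | buffer or medium = DMEM plus 2% serum, read in PBS | incubation = 1 h cell adhesion before compound, then overnight fibronectin incubation | detection = fluorescence at 485 nm excitation, 525 nm emission | evaluation = percent inhibition as loss of matrix-bound fibronectin fluorescence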
Large screens that a line does not name were inactive; ! = not active in a repeat; [ ] = remark or other dose. An excerpt weighted towards active compounds, which were near 2.5% of everything screened.

CCOC(=O)SC1=N/C(=C\c2ccc(N(C)C)cc2)C(=O)S1	none (no result: HIV Env fusion, PAX8 reporter, FN deposition inh)
COCCN(C(=O)COC(=O)c1ccc(C=O)cc1)c1c(N)n(Cc2ccccc2)c(=O)[nH]c1=O	HIV Env fusion 58 (no result: EWS-Fli block, FN deposition inh)
CCn1c(SCC(=O)OCc2ccccc2)nnc1-c1ccco1	none (no result: HIV Env fusion, PAX8 reporter, FN deposition inh)
Cc1ccc(-c2cc(=O)c3ccccc3[nH]2)cc1	none
CCCNC(=O)N1C[C@@H]2[C@H](c3ccccc31)[C@H](CO)N2Cc1ccc(F)cc1	none (no result: HIV Env fusion, Glyco luc inh, FN deposition inh)
Cc1ccc(S(=O)(=O)N(C)Cc2ccc(C(=O)N/N=C/c3ccc(OC(F)F)cc3OC(F)F)cc2)cc1	HIV Env fusion 66
O=C(N/N=C/c1ccsc1)c1cc(-c2cccs2)nc2ccccc12	PAX8 reporter 133 (no result: HIV Env fusion)
CC(C)NC(=O)N(C)C[C@@H]1Oc2ncc(C#CC3CCCC3)cc2C(=O)N([C@H](C)CO)C[C@@H]1C	none (no result: Glyco luc inh)
C[C@H](CO)N1C[C@H](C)[C@H](CN(C)Cc2ccccc2)Oc2ccc(NC(=O)Cc3cn(C)c4ccccc34)cc2CC1=O	none (no result: Glyco luc inh, FN deposition inh)
C=C1C(=O)OC2CC1C(OC(C)=O)CC(C)=CCCC(C)=CCCC2(C)O (stereo not given)	none (no result: HIV Env fusion, PAX8 reporter, FN deposition inh)
Cc1onc(-c2ccccc2)c1C(=O)NNC(=S)NC(=O)c1ccc(Br)cc1	none (no result: HIV Env fusion)
N#Cc1nc(Nc2cc(F)cc(F)c2)c2ncn(CC(F)F)c2n1	none (no result: MLL AF4-AF9 inh)
Cc1onc(-c2ccccc2)c1C(=O)Nc1nnc(C(C)C)s1	none (no result: FN deposition inh)
C=C1C(=O)OC2/C=C(/C)CC/C=C(/C)CCC12 (stereo not given)	PAX8 reporter 98 (no result: Glyco luc inh, FN deposition inh)
O=C(C[C@H]1C[C@@H]2c3cc(NC(=O)C4CCC4)ccc3O[C@@H]2[C@@H](CO)O1)NCC(F)(F)F	HIV Env fusion 88.3[16.7 µM] (no result: Glyco luc inh)
CCOc1ccccc1CNC(=O)C1CCCN(c2nnc(C)c3c(C)n(-c4ccccc4)nc23)C1 (stereo not given)	PAX8 reporter 80.7, EWS-Fli block 63.1
COc1ccc(-c2ccc(CN3C(C(C)C)C(=O)N(Cc4cn(CCC5OCCCO5)nn4)CCS3(=O)=O)cc2)cn1 (stereo not given)	none
COc1cc2c[n+](C)c3c4ccccc4ccc3c2cc1OC	Glyco luc inh 34
Cc1onc(-c2ccccc2)c1C(=O)Nc1ccc(Br)cc1Cl	HIV Env fusion 86 (no result: Glyco luc inh, FN deposition inh)
COCCNC(=S)Nc1ccc2nc(N3CCN(C)CC3)cc(C)c2c1	none
O=C([C@H]1[C@H](CO)[C@H]2Cn3c(ccc(/C=C/c4ccccc4)c3=O)[C@H]2N1CC1CC1)N1CCOCC1	none (no result: HIV Env fusion, Glyco luc inh, FN deposition inh)
C[C@@H]1CC=C[C@H]2[C@H]1C(=O)N(Cc1ccccc1)[C@H]2c1ccoc1	none
Cc1cccc(S(=O)(=O)N2[C@@H]3CNC[C@H]2C3c2ccc(-c3ccccc3C)cc2)c1 (stereo not given in full)	EWS-Fli block 59! (no result: HIV Env fusion, Glyco luc inh)
C[C@H](CO)N1C[C@H](C)[C@H](CN(C)C(=O)Nc2cccc3ccccc23)Oc2ccc(NC(=O)c3ccncc3)cc2C1=O	none (no result: Glyco luc inh, MLL AF4-AF9 inh, FN deposition inh)
COc1cccc(C(=O)Nc2ccc3c(c2)C(=O)N(C)C[C@@H](OC)[C@@H](C)CN(CC2CC2)[C@@H](C)CO3)c1	none (no result: HIV Env fusion, Glyco luc inh)
C[C@@H]1CN([C@@H](C)CO)C(=O)Cc2cc(NC(=O)c3ccncc3)ccc2O[C@H]1CN(C)Cc1ccc(Cl)c(Cl)c1	HIV Env fusion 73[16.7 µM] (no result: Glyco luc inh, EWS-Fli block, FN deposition inh)
C[C@H](CO)N1C[C@H](C)[C@H](CN(C)S(=O)(=O)c2ccc(Cl)cc2)Oc2c(NC(=O)Nc3ccc(F)cc3)cccc2C1=O	PAX8 reporter 91 (no result: HIV Env fusion, Glyco luc inh)
C[C@H](CO)N1C[C@H](C)[C@@H](CN(C)C(=O)Nc2ccc(F)cc2)Oc2ncc(Br)cc2C1=O	none (no result: Glyco luc inh)
COc1ccc2[nH]c(=O)c(CN(Cc3nnnn3Cc3ccccc3)CC3CCCO3)cc2c1 (stereo not given)	HIV Env fusion 112 (no result: PAX8 reporter, MLL AF4-AF9 inh, EWS-Fli block)
COc1cc(Cl)c(S(=O)(=O)N2CCCC2)cc1Cl	none
C[C@H](CO)N1C[C@H](C)[C@H](CN(C)Cc2ccc3c(c2)OCO3)Oc2ccc(NC(=O)C3CC3)cc2C1=O	none (no result: Glyco luc inh, FN deposition inh)
C[C@@H]1CN([C@@H](C)CO)C(=O)CCCn2cc(nn2)CO[C@@H]1CN(C)Cc1ccc2cccnc2c1	none (no result: HIV Env fusion, Glyco luc inh, MLL AF4-AF9 inh)
C[C@@H]1CN([C@H](C)CO)C(=O)c2c(c3ccccc3n2C)-c2ccccc2CO[C@H]1CN(C)C(=O)Cc1ccccc1	none
O=C(CNC(=O)N1CC(=O)Nc2ccccc21)NCCc1ccc(Cl)cc1	none
CCN1CCN(c2cc(C)c3cc(NC(=S)N(CC)CC)ccc3n2)CC1	MLL AF4-AF9 inh 25
CCOC(=O)c1c(CSCc2ccccc2)oc2ccc(O)c(CN(C)C)c12	HIV Env fusion 58
CCCC(=O)Nc1ccc2c(c1)C(=O)N(C)C[C@H](OC)[C@H](C)CN(S(=O)(=O)c1cn(C)cn1)[C@@H](C)CO2	none (no result: HIV Env fusion, Glyco luc inh)
O=C(N/N=C/c1ccccn1)c1cc(-c2ccncc2)nc2ccccc12	Glyco luc inh 41 (no result: MLL AF4-AF9 inh, EWS-Fli block)
C[C@@H]1CN([C@H](C)CO)C(=O)c2cc(C#CCN(C)C)cnc2O[C@@H]1CN(C)Cc1ccccn1	none (no result: PAX8 reporter, Glyco luc inh)
COc1ccccc1S(=O)(=O)N[C@@H]1CC[C@H](CC(=O)N2CCCCC2)O[C@@H]1CO	none (no result: Glyco luc inh, FN deposition inh)
COc1ccc(OCCCN2CCC(C(O)(c3ccccc3)c3ccccc3)CC2)cc1	none (no result: Glyco luc inh)
CSc1ccccc1NC(=O)CN1CCN(c2ccccn2)CC1	none
O=C(Cc1ccccc1)N1C[C@@H]2[C@H](c3ccccc31)[C@@H](CO)N2C(=O)c1cccc(F)c1	none (no result: HIV Env fusion, Glyco luc inh, FN deposition inh)
